Measurements as given in ChEMBL document CHEMBL4627266, “Design and biological evaluation of a novel type of potential multi-targeting antimicrobial sulfanilamide hybrids in combination of pyrimidine and azoles” (Bioorg Med Chem Lett, 2020).
Converted amounts (≈) assume the structure as drawn. The source made the active and inactive calls. The rule behind the calls is not given here.

Experiments:
Klebsiella pneumoniae = experiment: Antibacterial activity against Klebsiella pneumoniae by two fold serial microbroth dilution method; assay type: functional
Outline: (§1)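 Two-fold serial dilution in microdilution plates (micro broth dilution) following CLSI. Panel includes clinical drug-resistant isolates and ATCC reference strains. Clinical drugs were run as positive controls.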

Acinetobacter baumannii = experiment: Antibacterial activity against Acinetobacter baumannii by two fold serial microbroth dilution method; assay type: functional; outline: as §1
Escherichia coli [1] = experiment: Antibacterial activity against Escherichia coli by two fold serial microbroth dilution method; assay type: functional; outline: as §1
Staphylococcus aureus [2] = experiment: Antibacterial activity against Staphylococcus aureus ATCC 29213 by two fold serial microbroth dilution method; assay type: functional; outline: as §1
Staphylococcus aureus [3] = experiment: Antibacterial activity against Staphylococcus aureus ATCC 25923 by two fold serial microbroth dilution method; assay type: functional; outline: as §1
Staphylococcus aureus [4] = experiment: Antibacterial activity against methicillin-resistant Staphylococcus aureus by two fold serial microbroth dilution method; assay type: functional
Outline: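 Two-fold serial microbroth dilution in microdilution plates, run per CLSI, with clinical antibacterial drugs as positive controls. The MRSA strain was a drug-resistant clinical isolate from infected patients. MIC (μg/mL) was read as the lowest concentration giving complete inhibition of visible bacterial growth.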

Pseudomonas aeruginosa [5] = experiment: Antibacterial activity against Pseudomonas aeruginosa ATCC 27853 by two fold serial microbroth dilution method; assay type: functional; outline: as §1
Enterococcus faecalis [6] = experiment: Antibacterial activity against Enterococcus faecalis by two fold serial microbroth dilution method; assay type: functional; outline: as §1
Escherichia coli [7] = experiment: Antibacterial activity against Escherichia coli ATCC 25922 by two fold serial microbroth dilution method; assay type: functional; outline: as §1
Staphylococcus aureus [8] = experiment: Antibacterial activity against Staphylococcus aureus by two fold serial microbroth dilution method; assay type: functional; outline: as §1
Pseudomonas aeruginosa [9] = experiment: Antibacterial activity against Pseudomonas aeruginosa by two fold serial microbroth dilution method; assay type: functional; outline: as §1
Candida albicans [10] = experiment: Antifungal activity against Candida albicans by two fold serial microbroth dilution method; assay type: functional
Outline: (§2)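 Antifungal MIC by two-fold serial dilution following CLSI, with a clinical drug as positive control. Panel includes clinical drug-resistant fungal isolates.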

Aspergillus fumigatus = experiment: Antifungal activity against Aspergillus fumigatus by two fold serial microbroth dilution method; assay type: functional; outline: as §2
Candida tropicalis = experiment: Antifungal activity against Candida tropicalis by two fold serial microbroth dilution method; assay type: functional; outline: as §2
Candida albicans [11] = experiment: Antifungal activity against Candida albicans ATCC 90023 by two fold serial microbroth dilution method; assay type: functional; outline: as §2
Enterococcus faecalis [12] = experiment: Antibacterial activity against Enterococcus faecalis measured after 16 passages by microbroth dilution method; assay type: functional, organism-based
DNA [13] = experiment: Binding affinity to Enterococcus faecalis DNA assessed as hyperchromic effect by UV-visible spectrophotometric method; assay type: nucleic-acid assay
Albumin = Albumin (Homo sapiens, UniProt P02768); experiment: Binding affinity to HSA by UV-visible spectrophotometric method; assay type: ADME; settings: isolated protein
Enterococcus faecalis [14] = experiment: Bactericidal activity against Enterococcus faecalis assessed as log10 reduction in CFU at MIC to 6XMIC by time kill kinetics analysis; assay type: functional
Outline: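 E. faecalis was exposed to the compound at MIC and 6 × MIC. Viable counts (log CFU/mL) were followed over time.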

DNA [15] = experiment: Binding affinity to Enterococcus faecalis DNA assessed as decrease in maximum absorption of DNA-NR complex at 530 nm by neutral red dye based absorption spectral assay; assay type: nucleic-acid assay
[16] = Cytotoxicity against human A549 cells assessed as cell viability at 64 ug/ml incubated for 24 hrs by MTT assay relative to control; assay type: cell-based; settings: read-out: Activity
Outline: (§3)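 A549 lung cancer cells and BEAS-2B normal lung epithelial cells were exposed to the compound at a range of concentrations up to 64 μg/mL for 24 h. Viability was read by colorimetric MTT cell proliferation assay. Doxorubicin at 0.5 µM served as positive control.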

DNA [17] = experiment: Binding affinity to Enterococcus faecalis DNA assessed as blue shift by UV-visible spectrophotometric method; assay type: nucleic-acid assay
Enterococcus faecalis [18] = experiment: Induction of cell membrane permeabilization in Enterococcus faecalis at 12XMIC measured after 60 mins by PI staining based fluorescence assay; assay type: organism-based
Outline: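 E. faecalis cells were treated with the compound at 12 × MIC in the presence of propidium iodide, which enters only compromised cells and fluoresces on binding dsDNA. Fluorescence at 617 nm was followed over time, to about 120 min.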

[19] = Cytotoxicity against human BEAS2B cells assessed as cell viability at 64 ug/ml incubated for 24 hrs by MTT assay relative to control; assay type: cell-based; settings: BEAS-2B cells, read-out: Activity; outline: as §3
DNA [20] = experiment: Binding affinity to Enterococcus faecalis DNA assessed as increase in absorption peak at 460 nm by neutral red dye based absorption spectral assay; assay type: nucleic-acid assay

Chain of Albumin (P02768 whole entry): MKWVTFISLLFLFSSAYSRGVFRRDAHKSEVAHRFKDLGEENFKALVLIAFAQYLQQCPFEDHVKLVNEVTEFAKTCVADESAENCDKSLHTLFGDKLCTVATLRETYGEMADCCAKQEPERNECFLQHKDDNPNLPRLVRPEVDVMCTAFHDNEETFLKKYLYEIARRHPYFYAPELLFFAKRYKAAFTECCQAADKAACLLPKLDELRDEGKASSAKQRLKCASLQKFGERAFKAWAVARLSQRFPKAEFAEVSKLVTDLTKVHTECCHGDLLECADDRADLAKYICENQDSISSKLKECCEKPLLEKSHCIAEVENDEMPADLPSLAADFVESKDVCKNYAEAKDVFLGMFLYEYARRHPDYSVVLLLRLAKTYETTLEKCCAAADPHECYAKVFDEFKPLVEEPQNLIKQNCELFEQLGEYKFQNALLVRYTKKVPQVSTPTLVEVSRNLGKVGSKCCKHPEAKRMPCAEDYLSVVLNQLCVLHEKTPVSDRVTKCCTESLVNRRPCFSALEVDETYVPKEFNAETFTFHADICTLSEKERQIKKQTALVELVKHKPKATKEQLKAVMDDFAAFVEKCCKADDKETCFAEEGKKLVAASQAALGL

| Compound | MIC (Klebsiella pneumoniae) [µg/mL] | MIC (Acinetobacter baumannii) [µg/mL] | MIC (Escherichia coli [1]) [µg/mL] | MIC (Staphylococcus aureus [2]) [µg/mL] | MIC (Staphylococcus aureus [3]) [µg/mL] | MIC (Staphylococcus aureus [4]) [µg/mL] | MIC (Pseudomonas aeruginosa [5]) [µg/mL] | MIC (Enterococcus faecalis [6]) [µg/mL] | MIC (Escherichia coli [7]) [µg/mL] | MIC (Staphylococcus aureus [8]) [µg/mL] | MIC (Pseudomonas aeruginosa [9]) [µg/mL] | MIC (Candida albicans [10]) [µg/mL] | other results |
| --- | --- | --- | --- | --- | --- | --- | --- | --- | --- | --- | --- | --- | --- |
| Cc1cc2ncn(-c3ccnc(NS(=O)(=O)c4ccc(N)cc4)n3)c2cc1C | 256 (≈ 649 µM) | 128 (≈ 324 µM) | 256 (≈ 649 µM) | 128 (≈ 324 µM) | 256 (≈ 649 µM) | 64 (≈ 162 µM) | 128 (≈ 324 µM) | 256 (≈ 649 µM) | 512 (≈ 1300 µM) | 256 (≈ 649 µM) | 256 (≈ 649 µM) | – | – |
| CC(C)c1nccn1-c1ccnc(NS(=O)(=O)c2ccc(N)cc2)n1 | 256 (≈ 714 µM) | 64 (≈ 179 µM) | 64 (≈ 179 µM) | 32 (≈ 89.3 µM) | 256 (≈ 714 µM) | 32 (≈ 89.3 µM) | 32 (≈ 89.3 µM) | 128 (≈ 357 µM) | 128 (≈ 357 µM) | 256 (≈ 714 µM) | 128 (≈ 357 µM) | – | – |
| Nc1ccc(S(=O)(=O)Nc2nccc(-n3cncn3)n2)cc1 | 32 (≈ 101 µM) | 128 (≈ 403 µM) | 128 (≈ 403 µM) | 64 (≈ 202 µM) | 256 (≈ 807 µM) | 128 (≈ 403 µM) | 32 (≈ 101 µM) | 256 (≈ 807 µM) | 256 (≈ 807 µM) | 512 (≈ 1610 µM) | 4 (≈ 12.6 µM) | 8 (≈ 25.2 µM) | – |
| CCc1nccn1-c1ccnc(NS(=O)(=O)c2ccc(N)cc2)n1 | 64 (≈ 186 µM) | 64 (≈ 186 µM) | 128 (≈ 372 µM) | 64 (≈ 186 µM) | 128 (≈ 372 µM) | 128 (≈ 372 µM) | 128 (≈ 372 µM) | 64 (≈ 186 µM) | 512 (≈ 1490 µM) | 128 (≈ 372 µM) | 128 (≈ 372 µM) | – | – |
| Cc1ncc([N+](=O)[O-])n1-c1ccnc(NS(=O)(=O)c2ccc(N)cc2)n1 | 64 (≈ 170 µM) | 64 (≈ 170 µM) | 128 (≈ 341 µM) | 128 (≈ 341 µM) | 128 (≈ 341 µM) | 64 (≈ 170 µM) | 128 (≈ 341 µM) | 128 (≈ 341 µM) | 256 (≈ 682 µM) | 128 (≈ 341 µM) | 256 (≈ 682 µM) | – | – |
| Nc1ccc(S(=O)(=O)Nc2nccc(-n3ccc4cc(Br)ccc43)n2)cc1 | 32 (≈ 72 µM) | 128 (≈ 288 µM) | 4 (≈ 9 µM) | 16 (≈ 36 µM) | 2 (≈ 4.5 µM) | 4 (≈ 9 µM) | 4 (≈ 9 µM) | 4 (≈ 9 µM) | 2 (≈ 4.5 µM) | 64 (≈ 144 µM) | 4 (≈ 9 µM) | 2 to 8 (≈ 4.5 to 18 µM) | MIC (Aspergillus fumigatus): 2 to 8 µg/mL (≈ 4.5 to 18 µM); MIC (Candida tropicalis): 2 to 8 µg/mL (≈ 4.5 to 18 µM) |
| Nc1ccc(S(=O)(=O)Nc2nccc(-n3ccc4cc([N+](=O)[O-])ccc43)n2)cc1 | 32 (≈ 78 µM) | 128 (≈ 312 µM) | 8 (≈ 19.5 µM) | 64 (≈ 156 µM) | 4 (≈ 9.75 µM) | 16 (≈ 39 µM) | 8 (≈ 19.5 µM) | 8 (≈ 19.5 µM) | 128 (≈ 312 µM) | 32 (≈ 78 µM) | 16 (≈ 39 µM) | 2 to 8 (≈ 4.87 to 19.5 µM) | MIC (Aspergillus fumigatus): 2 to 8 µg/mL (≈ 4.87 to 19.5 µM); MIC (Candida tropicalis): 2 to 8 µg/mL (≈ 4.87 to 19.5 µM) |
| CCCc1nccn1-c1ccnc(NS(=O)(=O)c2ccc(N)cc2)n1 | 64 (≈ 179 µM) | 32 (≈ 89.3 µM) | 16 (≈ 44.6 µM) | 8 (≈ 22.3 µM) | 64 (≈ 179 µM) | 16 (≈ 44.6 µM) | 128 (≈ 357 µM) | 64 (≈ 179 µM) | 128 (≈ 357 µM) | 8 (≈ 22.3 µM) | 128 (≈ 357 µM) | – | MIC (Candida albicans [11]): 4 µg/mL (≈ 11.2 µM) |
| CCn1cc(C(=O)O)c(=O)c2cc(F)c(N3CCNCC3)cc21 [NORFLOXACIN] | 4 (≈ 12.5 µM) | 8 (≈ 25.1 µM) | 16 (≈ 50.1 µM) | 2 (≈ 6.26 µM) | 1 (≈ 3.13 µM) | 8 (≈ 25.1 µM) | 0.5 (≈ 1.57 µM) | 4 (≈ 12.5 µM) | 8 (≈ 25.1 µM) | 0.5 (≈ 1.57 µM) | 2 (≈ 6.26 µM) | – | Activity (Enterococcus faecalis [12]): inactive |
| Cc1ccc2c(ccn2-c2ccnc(NS(=O)(=O)c3ccc(N)cc3)n2)c1 | 8 (≈ 21.1 µM) | 64 (≈ 169 µM) | 8 (≈ 21.1 µM) | 16 (≈ 42.2 µM) | 4 (≈ 10.5 µM) | 4 (≈ 10.5 µM) | 4 (≈ 10.5 µM) | 8 (≈ 21.1 µM) | 32 (≈ 84.3 µM) | 16 (≈ 42.2 µM) | 4 (≈ 10.5 µM) | 2 to 8 (≈ 5.27 to 21.1 µM) | MIC (Aspergillus fumigatus): 2 to 8 µg/mL (≈ 5.27 to 21.1 µM); MIC (Candida tropicalis): 2 to 8 µg/mL (≈ 5.27 to 21.1 µM) |
| Nc1ccc(S(=O)(=O)Nc2nccc(-n3ccnc3)n2)cc1 | 256 (≈ 809 µM) | 64 (≈ 202 µM) | 256 (≈ 809 µM) | 128 (≈ 405 µM) | 256 (≈ 809 µM) | 32 (≈ 101 µM) | 256 (≈ 809 µM) | 128 (≈ 405 µM) | 256 (≈ 809 µM) | 128 (≈ 405 µM) | 128 (≈ 405 µM) | – | – |
| Nc1ccc(S(=O)(=O)Nc2nccc(-n3cnc4ccccc43)n2)cc1 | 256 (≈ 699 µM) | 512 (≈ 1400 µM) | 128 (≈ 349 µM) | 256 (≈ 699 µM) | 512 (≈ 1400 µM) | 8 (≈ 21.8 µM) | 256 (≈ 699 µM) | 256 (≈ 699 µM) | 256 (≈ 699 µM) | 256 (≈ 699 µM) | 512 (≈ 1400 µM) | – | – |
| Nc1ccc(S(=O)(=O)Nc2nccc(-n3ccc4ccccc43)n2)cc1 | 32 (≈ 87.6 µM) | – | 32 (≈ 87.6 µM) | 8 (≈ 21.9 µM) | 4 (≈ 10.9 µM) | 2 (≈ 5.47 µM) | 1 (≈ 2.74 µM) | 1 (≈ 2.74 µM) | 32 (≈ 87.6 µM) | 32 (≈ 87.6 µM) | 8 (≈ 21.9 µM) | 2 to 8 (≈ 5.47 to 21.9 µM) | Activity (DNA [13]): Active; Activity (Albumin): Active; Activity (Enterococcus faecalis [12]): Active; Activity (Enterococcus faecalis [14]): >3 log10CFU/ml; MIC (Aspergillus fumigatus): 2 to 8 µg/mL (≈ 5.47 to 21.9 µM); Activity (DNA [15]): Active; viability at 24 h, 64 ug/ml [16]: 70%; Activity (DNA [17]): Active; Activity (Enterococcus faecalis [18]): Active; viability at 24 h, 64 ug/ml [19]: 70%; Activity (DNA [20]): Active; MIC (Candida tropicalis): 2 to 8 µg/mL (≈ 5.47 to 21.9 µM) |
| Cc1nccn1-c1ccnc(NS(=O)(=O)c2ccc(N)cc2)n1 | 512 (≈ 1550 µM) | 256 (≈ 775 µM) | 128 (≈ 387 µM) | 256 (≈ 775 µM) | 256 (≈ 775 µM) | 128 (≈ 387 µM) | 256 (≈ 775 µM) | 128 (≈ 387 µM) | 256 (≈ 775 µM) | 256 (≈ 775 µM) | 128 (≈ 387 µM) | – | – |
